In assay [1] the test system is Rhizoctonia solani. Nature of the assay: Antifungal activity against Rhizoctonia solani DL5588 assessed as colony reduction at 100 ug/disk after 2 to 6 days by paper disk agar diffusion method relative to control. It is filed as functional. Further details: scale not given: the % may be the effect or the level left. An outline of the steps: (§1)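 Tested on one-fourth-strength potato dextrose agar. A 5-mm mycelial agar plug from the colony edge was placed at the dish centre. A 6-mm disc with the compound in Me₂CO and an Me₂CO-only control disc were set on opposite sides, each 30 mm from the plug. After 2-6 days, colony radii were measured along the line joining the discs. Values are the mean of nine (3 weighings × 3 discs), analysed by two-way ANOVA.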
In general terms: Agar diffusion results depend on both activity and mobility in agar.

Assay [2] concerns Rhizoctonia solani. As to the kind of experiment: Antifungal activity against Rhizoctonia solani DL5588 assessed as colony reduction at 200 ug/disk after 2 to 6 days by paper disk agar diffusion method relative to control. It is filed as functional. Further details: scale not given: the % may be the effect or the level left. An outline of the steps: as §1
Assay [3] deals with Globisporangium ultimum. Nature of the assay: Antifungal activity against Pythium ultimum RG-5601 assessed as colony reduction at 100 ug/disk after 2 to 6 days by paper disk agar diffusion method relative to control. The assay is classed as functional. Further details: scale not given: the % may be the effect or the level left. An outline of the steps:
(§2)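 Paper-disc agar-diffusion on one-fourth-strength PDA. Mycelial agar plug (5 mm) from culture edge placed at plate centre; 6-mm disc loaded with compound in Me2CO and Me2CO-only control disc set on opposite sides, each 30 mm from plug. After 2-6 days (per growth rate), colony radii measured along line joining disc centres. Three separate weighings × three discs (nine) per organism; two-way ANOVA.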

Assay [4] deals with Globisporangium ultimum. Nature of the assay: Antifungal activity against Pythium ultimum RG-5601 assessed as colony reduction at 200 ug/disk after 2 to 6 days by paper disk agar diffusion method relative to control. The assay is classed as functional. Details: scale not given: the % may be the effect or the level left. The essentials: as §2
Assay [5] concerns Botrytis cinerea. As to the kind of experiment: Antifungal activity against Botrytis cinerea DL6050 assessed as colony reduction at 100 ug/disk after 2 to 6 days by paper disk agar diffusion method relative to control. Details: scale not given: the % may be the effect or the level left. It is filed as functional. The essentials:
as §1

The test system of assay [6] is Botrytis cinerea. As to the kind of experiment: Antifungal activity against Botrytis cinerea DL6050 assessed as colony reduction at 200 ug/disk after 2 to 6 days by paper disk agar diffusion method relative to control. The assay is classed as functional. Details: scale not given: the % may be the effect or the level left. The essentials: as §1
For assay [7], the system named is Athelia rolfsii. Nature of the assay: Antifungal activity against Sclerotium rolfsii RG-1984 assessed as colony reduction at 100 ug/disk after 2 to 6 days by paper disk agar diffusion method relative to control. It is filed as functional, Agroathelia rolfsii. Details: scale not given: the % may be the effect or the level left. The essentials: as §2
In assay [8] the test system is Athelia rolfsii. As to the kind of experiment: Antifungal activity against Sclerotium rolfsii RG-1984 assessed as colony reduction at 200 ug/disk after 2 to 6 days by paper disk agar diffusion method relative to control. Details: scale not given: the % may be the effect or the level left. It is filed as functional, Agroathelia rolfsii. An outline of the steps:
as §2

Assay [9] deals with Colletotrichum gloeosporioides. As to the kind of experiment: Antifungal activity against Colletotrichum gloeosporioides DL5605 assessed as colony reduction at 100 ug/disk after 2 to 6 days by paper disk agar diffusion method relative to control. It is filed as functional. Further details: scale not given: the % may be the effect or the level left. The essentials: as §1
Assay [10] concerns Colletotrichum gloeosporioides. As to the kind of experiment: Antifungal activity against Colletotrichum gloeosporioides DL5605 assessed as colony reduction at 200 ug/disk after 2 to 6 days by paper disk agar diffusion method relative to control. The assay is classed as functional. Further details: scale not given: the % may be the effect or the level left. An outline of the steps:
as §1

Assay [11] deals with Fusarium oxysporum. As to the kind of experiment: Antifungal activity against Fusarium oxysporum Fo0593-22 assessed as colony reduction at 100 ug/disk after 2 to 6 days by paper disk agar diffusion method relative to control. It is filed as functional. Further details: scale not given: the % may be the effect or the level left. An outline of the steps:
as §1

Assay [12] relates to Fusarium oxysporum. As to the kind of experiment: Antifungal activity against Fusarium oxysporum Fo0593-22 assessed as colony reduction at 200 ug/disk after 2 to 6 days by paper disk agar diffusion method relative to control. Details: scale not given: the % may be the effect or the level left. It is filed as functional. The essentials: as §1
Assay [13] relates to Bacillus subtilis. Nature of the assay: Antibacterial activity against Bacillus subtilis Bs1091 at 100 ug/disk by paper disk agar diffusion method. The settings on record: read-out: IZ. It is filed as functional. An outline of the steps:
(§3)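 Paper-disc agar-diffusion assay on Luria agar (tryptone, yeast extract, NaCl, agar), the medium used for maintaining and testing the bacteria. The compound was dissolved in Me₂CO and absorbed onto 6-mm paper discs at the stated amount per disc. Three separately weighed solutions were used, with three discs each, giving nine measurements per organism.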

Assay [14] concerns Bacillus subtilis. Nature of the assay: Antibacterial activity against Bacillus subtilis Bs1091 at 200 ug/disk by paper disk agar diffusion method. It is filed as functional. The settings on record: read-out: IZ. An outline of the steps:
as §3

Assay [15] deals with Pantoea agglomerans. Nature of the assay: Antibacterial activity against Erwinia herbicola SM-824 at 100 ug/disk by paper disk agar diffusion method. It is filed as functional. The settings on record: read-out: IZ. An outline of the steps: as §3
Assay [16] deals with Pantoea agglomerans. Nature of the assay: Antibacterial activity against Erwinia herbicola SM-824 at 200 ug/disk by paper disk agar diffusion method. It is filed as functional. The settings on record: read-out: IZ. The essentials:
as §3

Assay [17] concerns Staphylococcus. As to the kind of experiment: Antibacterial activity against Staphylococcus albus Sal1091-4 at 100 ug/disk by paper disk agar diffusion method. The assay is classed as functional. To be noted: read-out: IZ. An outline of the steps:
as §3

Assay [18] has as its system Staphylococcus. As to the kind of experiment: Antibacterial activity against Staphylococcus albus Sal1091-4 at 200 ug/disk by paper disk agar diffusion method. To be noted: read-out: IZ. It is filed as functional. An outline of the steps:
as §3

For assay [19], the system named is Pseudomonas fluorescens. As to the kind of experiment: Antibacterial activity against Pseudomonas fluorescens PFM2 at 100 ug/disk by paper disk agar diffusion method. The settings on record: read-out: IZ. It is filed as functional. An outline of the steps:
as §3

Assay [20] has as its system Pseudomonas fluorescens. Nature of the assay: Antibacterial activity against Pseudomonas fluorescens PFM2 at 200 ug/disk by paper disk agar diffusion method. It is filed as functional. To be noted: read-out: IZ. The essentials: as §3
In assay [21] the test system is Zymoseptoria tritici. As to the kind of experiment: Antifungal activity against Septoria tritici ISR-SE93 assessed as diameter of zone of inhibition at 100 ug/disk after 2 to 6 days by paper disk agar diffusion method. To be noted: read-out: IZ.
In assay [22] the test system is Zymoseptoria tritici. As to the kind of experiment: Antifungal activity against Septoria tritici ISR-SE93 assessed as diameter of zone of inhibition at 200 ug/disk after 2 to 6 days by paper disk agar diffusion method. The settings on record: read-out: IZ.

Regarding `O=C(O)[C@H]1CSC(c2ccccc2O)=N1`, the Activity is listed as 1% in the assay on Rhizoctonia solani [1]; 5% in the assay with Rhizoctonia solani [2]; 22% in the assay on Globisporangium ultimum [3]; 43% in the assay on Globisporangium ultimum [4]; 27% with Botrytis cinerea [5]; 43% with Botrytis cinerea [6]. Moreover, the Activity with Athelia rolfsii [7] is listed as 32%; with Athelia rolfsii [8], 53%; in [9], 8%; in assay [10], 10%; in the assay with Fusarium oxysporum [11] it was 8%; in the assay on Fusarium oxysporum [12] it was 15%. Further, the zone of inhibition at 100 µg/disc was found to be 10.8 mm in the assay with Bacillus subtilis [13]; 6.7 mm in the assay on Pantoea agglomerans [15]; 20.2 mm in the assay on Staphylococcus [17]; 0 mm in the assay on Pseudomonas fluorescens [19]; 0 mm with Zymoseptoria tritici [21]. Further, the zone of inhibition at 200 µg/disc was 13.3 mm with Bacillus subtilis [14]; 8.7 mm in the assay on Pantoea agglomerans [16]; 26.2 mm in the assay on Staphylococcus [18]; 0 mm with Pseudomonas fluorescens [20]; 13 mm in the assay on Zymoseptoria tritici [22].

Take `O=C(O)[C@@H]1CSC(c2ccccc2O)=N1`: the Activity with Rhizoctonia solani [1] was 6%; in the assay on Rhizoctonia solani [2], 17%; in the assay with Globisporangium ultimum [3] it was 12%; with Globisporangium ultimum [4] it was 33%; in the assay with Botrytis cinerea [5] it was 36%; in the assay with Botrytis cinerea [6] it was 46%. Further, the Activity in the assay on Athelia rolfsii [7] is reported as 32%; in the assay with Athelia rolfsii [8] it was 52%; in assay [9] it was 8%; in assay [10] it was 9%; with Fusarium oxysporum [11], 5%; with Fusarium oxysporum [12], 11%. Further, the zone of inhibition at 100 µg/disc in the assay with Bacillus subtilis [13] is 14.9 mm; in the assay on Pantoea agglomerans [15], 8.2 mm; in the assay on Staphylococcus [17], 22 mm; in the assay with Pseudomonas fluorescens [19], 0 mm; in the assay on Zymoseptoria tritici [21], 0 mm. The zone of inhibition at 200 µg/disc with Bacillus subtilis [14] worked out at 19.7 mm; with Pantoea agglomerans [16], 10.4 mm; in the assay on Staphylococcus [18], 28.2 mm; in the assay with Pseudomonas fluorescens [20], 0 mm; with Zymoseptoria tritici [22], 13 mm.

Source of the values: ChEMBL document CHEMBL1148053, “(+)-(S)-dihydroaeruginoic acid, an inhibitor of Septoria tritici and other phytopathogenic fungi and bacteria, produced by Pseudomonas fluorescens” (1994).
